Compound activity as filed in PubChem.
Rows were chosen to be rich in hits. Some 0.77% of all compounds tested hit in one or more screens of this group.
hIAP act: human IAP activation; 0.16% of 330,000 active; activation factor at 10 µM; P09923; purified human IAP, CDP-Star luminescence, 30 min; active compounds read high; 1 = vehicle-only enzyme, 0 = enzyme-free background; AID 2524;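 active means activation factor of the enzyme at least 2-fold when tested at 20 µM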
Target sequence (P09923 whole entry, looked up): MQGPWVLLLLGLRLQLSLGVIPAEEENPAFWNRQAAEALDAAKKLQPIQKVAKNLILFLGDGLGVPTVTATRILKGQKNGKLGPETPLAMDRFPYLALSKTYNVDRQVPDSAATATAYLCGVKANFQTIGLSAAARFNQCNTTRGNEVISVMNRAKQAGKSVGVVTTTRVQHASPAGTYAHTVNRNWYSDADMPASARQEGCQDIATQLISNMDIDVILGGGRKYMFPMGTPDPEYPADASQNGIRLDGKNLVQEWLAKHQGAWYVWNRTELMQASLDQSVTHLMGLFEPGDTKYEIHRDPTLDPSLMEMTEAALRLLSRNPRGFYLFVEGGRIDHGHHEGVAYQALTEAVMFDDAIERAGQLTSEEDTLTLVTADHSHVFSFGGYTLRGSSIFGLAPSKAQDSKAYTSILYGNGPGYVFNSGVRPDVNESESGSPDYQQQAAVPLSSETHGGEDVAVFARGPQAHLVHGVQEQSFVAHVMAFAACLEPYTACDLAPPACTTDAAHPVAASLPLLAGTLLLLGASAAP
mIAP block: mouse IAP inhibition; 0.2% of 330,000 active; purified mouse IAP, CDP-Star luminescence, 30 min; AID 2806; inhibition, % at 10 µM;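 active means inhibition of at least 40% at 10 µM in the primary screen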;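 further: plate controls were DMSO with enzyme for no effect and no enzyme wells for full effect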
bIAP act: increases bovine intestinal alkaline phosphatase activity. purified bovine IAP, CDP-star luminescence, 30 min; active compounds read high; fold of DMSO-control signal, blank-subtracted. activation factor at 20 µM. 0.17% of 200,000 active. AID 1016;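 active means activation factor of 2 or more at 20 µM, a signal rise over negative controls twice the positive control's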
bIAP inhibitor: blocks bovine intestinal alkaline phosphatase activity | purified bovine IAP, CDP-star luminescence, 30 min | inhibition, % at 20 µM | 190,000 tested, under 10 active | AID 1019;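 active means over 50% inhibition of intestinal alkaline phosphatase at 20 µM in the single-dose screen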
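System: Purified bovine intestinal alkaline phosphatase (IAP) enzyme | Input: IAP diluted 1/65,000,000 in the well | Also added: CDP-star chemiluminescent phosphatase substrate, 30 µM final | Dosing: 20 µM single dose | Times: Enzyme reaction for 30 min at room temperature | Detection: Luminescence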
mIAP activ: mouse IAP activation; muIAP, CDP-Star luminescence, 30 min; active compounds read high; 1 = vehicle-only enzyme signal, 0 = enzyme-free wells; activation factor at 10 µM; 0.24% of 330,000 active; AID 2805;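 active means activation factor of at least 2 at 20 µM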
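System: Mouse IAP enzyme | Also added: CDP-Star substrate | Dosing: Compounds dispensed in DMSO | Schedule: 30 min enzyme-substrate-compound incubation at room temperature | Technique: Chemiluminescence readout | Control set: DMSO-only wells and no-enzyme negative control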
hIAP inh: blocks human intestinal alkaline phosphatase; P09923; purified IAP, CDP-Star luminescence, 30 min; inhibition, % at 10 µM; 0.12% of 330,000 active; AID 2544;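 active means inhibition reaching a set limit with compound at 10 µM in the primary screen, cut at about 35% in these data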;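 further: plate controls were DMSO wells with enzyme for no effect and no-enzyme buffer wells for full effect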
* = called active by the depositor; i = inactive; nt = no result shown.

SMILES	hIAP act	mIAP block	bIAP act	bIAP inhibitor	mIAP activ	hIAP inh
COc1ccc(C[C@H]2CN3C(=NC[C@@H]3Cc3ccccc3)N2CCNC(=O)CCC2CCCCC2)cc1	0.91	1	2.1*	-105	0.99	9
CCOc1ccc(C(=O)N/N=C/c2ccccc2[N+](=O)[O-])cc1	1.1	-10	2*	-101	1.1	-12
COCCNC(=O)/C=C/c1c(Cl)cccc1Cl	0.65	5	0.9	7	0.95	35*
O=C(COC(=O)c1cc(Br)ccc1Cl)NC(=O)NCc1ccccc1	0.97	9	1	1	0.91	3
COc1ccc(NC(=O)NC(C)c2ccc3c(c2)OCO3)cc1OC (stereo unspecified)	1	-10	nt	nt	1.1	0
COc1cc(NC(=S)NCCC(c2ccccc2)c2ccccc2)c(OC)cc1Cl	0.99	-248	1	2	3.5*	1
O=C(/C=C/c1ccco1)NC(=S)Nc1ccccc1N1CCCC1	1	11	1	3	0.89	-2
CCCSc1n[nH]c(NC(C)=O)n1	1	7	1	0	0.93	-3
COc1ccc(/C=C(\C#N)C(=O)Nc2cccc3ncccc23)cc1OC	1.2	-14	nt	nt	1.1	-15
CCCCCCCCCCSc1n[nH]c(NC(C)=O)n1	1.1	-114	3.3*	-234	2.1*	-8
COc1ccc(C)cc1NC(=O)C1CCCCN1S(=O)(=O)c1ccccc1 (stereo unspecified)	0.98	5	nt	nt	0.95	2
Cc1ccc(NC(=O)CCC(=O)NNC(=S)Nc2ccc(F)cc2)c(C)c1	1.7	0	nt	nt	1	-70
CC(=C\c1ccccc1)/C=C1/SC(=S)N(C(C(=O)O)C(C)C)C1=O (stereo unspecified)	nt	nt	0.9	7	nt	nt
COc1ccc(/C(C)=N/Nc2ccc(C(=O)O)cc2)cc1OC	2.1*	5	0.9	5	0.95	-107
Cc1ccc(S(=O)(=O)N(CC(=O)Nc2cccc(N(C)S(C)(=O)=O)c2)c2ccc(Cl)c(Cl)c2)cc1	1.1	-158	1.4	-36	2.6*	-14
CCOc1ccc(NC(=O)CCC(=O)NNC(=O)COc2ccc(C)cc2Br)cc1	2	49*	nt	nt	0.51	-96
CCOC(=O)/C(=C/Nc1ccc(F)cc1)[N+](=O)[O-]	1.1	-5	nt	nt	1	-6
Cc1nnc(SCC(=O)NCCC2=CCCCC2)[nH]c1=O	0.94	-9	nt	nt	1.1	6
CCOc1ccc2nc(NCCNC(=O)Nc3cccc(C)c3)c(C#N)cc2c1	0.88	-115	1.8	-79	2.2*	12
CC(C)c1ccc(OCC(=O)NNC(=S)NC(=O)C2CC2)cc1	0.96	13	nt	nt	0.87	4
Cc1cc(-c2nn(-c3ccccc3F)cc2CNCCc2cnc[nH]2)c(C)s1	1.5	-9	3*	-198	1.1	-53
O=C(Nc1ccccc1)Nc1ccc(Cl)c(S(=O)(=O)N2CCOCC2)c1	1.1	-182	1	2	2.8*	-5
CNC(=S)NNC(=O)c1cccn(Cc2ccc(Cl)c(Cl)c2)c1=O	1.8	22	1.2	-19	0.78	-81
O=S(=O)(Nc1cccc(-n2cnnn2)c1)c1ccccc1F	0.88	6	nt	nt	0.94	12
CCOC(=O)N1CCN(C(=O)CNC(=O)c2ccc(Br)o2)CC1	1.1	-2	nt	nt	1	-6
SMILES	hIAP act	mIAP block	bIAP act	bIAP inhibitor	mIAP activ	hIAP inh
CCc1ccc(C(=O)NNC(=O)c2n[nH]c(=O)c3ccccc23)cc1	1.7	12	nt	nt	0.89	-67
CN(c1cccc(NC(=O)CN(c2ccc(Cl)c(Cl)c2)S(=O)(=O)c2ccccc2)c1)S(C)(=O)=O	0.93	-53	1	-2	1.5	7
Cc1onc(-c2ccccc2)c1CNC(=O)Nc1ccc(F)cc1F	1.2	-44	nt	nt	1.4	-19
COc1ccc(N=C2SC(C(=O)O)CC(=O)N2Cc2ccc(OC)c(OC)c2)cc1 (stereo unspecified)	0.92	0	1	1	1	8
CCCC1=NN2C(=N)/C(=C\c3cc(C)n(Cc4ccccc4)c3C)C(=O)N=C2S1	0.99	0	nt	nt	1	1
Cc1ccc(CC(=O)Nc2ncc([N+](=O)[O-])s2)cc1	0.88	8	1.1	-9	0.92	12
CC(C)CCNC(=O)c1ccc2c(SCC(=O)O)c3c(nc2c1)CCCC3	0.94	7	2.4*	-139	0.93	6
Nc1c(-c2ccc3c(c2)OCCO3)oc2ccccc2c1=O	1.2	-14	nt	nt	1.1	-23
CCCSc1cc(NCCOC(=O)CCC)c([N+](=O)[O-])c2nonc12	0.91	17	0.4	nt	0.83	9
OCc1nc2ccccc2n1CCCOc1ccc(Br)cc1	1.3	4	2.9*	-194	0.96	-32
O=C1/C(=C\c2ccco2)SC(=S)N1Cc1ccccc1	1.1	57*	0.9	10	0.43	-7
COC(=O)Nc1ccc(S(=O)(=O)Nc2ccc(O)cc2)cc1	1.1	12	2.4*	-142	0.88	-5
COc1ccccc1NC(=S)NCCC(c1ccccc1)c1ccccc1	1.1	-108	1	2	2.1*	-6
C[C@@H](NC(=O)/C(C#N)=C/c1ccc(O)c(O)c1)c1ccccc1	0.68	24	nt	nt	0.76	32
O=C(O)CCNC(=S)Nc1cccc(F)c1	1	-8	nt	nt	1.1	-4
COc1ccc(-c2nn(-c3ccccc3)cc2C(=O)NCCCn2ccnc2)cc1	0.91	-46	2.3*	-125	1.5	9
COc1ccc(CCNC(=O)C(C)n2nc(C)n3c(cc4occc43)c2=O)cc1OC (stereo unspecified)	1.2	0	nt	nt	1	-23
Cn1cc(C(=O)C(F)(F)F)c2ccccc21	1.2	5	1	-3	0.95	-24
CCOc1ccc(S(=O)(=O)N/N=C2/CC(c3ccccc3)Oc3ccccc32)cc1 (stereo unspecified)	0.86	-2	1	1	1	14
COc1ccc(C2Nc3ccccc3C(=O)N2O)cc1CN1CCOCC1 (stereo unspecified)	1.1	10	2*	-100	0.9	-8
Cc1ccc(NC(=O)Cn2ncc(Cl)c(Cl)c2=O)cc1S(=O)(=O)N1CCCCC1	1.1	6	nt	nt	0.94	-6
CC(C(=O)NCc1ccccc1)n1cc([N+](=O)[O-])cn1 (stereo unspecified)	1	9	nt	nt	0.91	-1
CCCCSCCCNC(=O)Nc1ccc(C)c(C)c1	1.3	-173	1	-3	2.7*	-28
N#C/C(=C(/O)COC(=O)CSc1ccc2ccccc2c1)c1nc2ccccc2[nH]1	2.4*	22	0.6	43	0.78	-143
